Measured values reported in ChEMBL document CHEMBL3102749, “Antiprotozoal activity of dicationic 3,5-diphenylisoxazoles, their prodrugs and aza-analogues” (Bioorg Med Chem, 2014).
pIC50: −log10 of the molar value. Activity calls are given as the source filed them. The rule behind the calls is not given here.

How the values were obtained:
[1] = system: Trypanosoma brucei rhodesiense; assay: Trypanocidal activity against bloodstream form of Trypanosoma brucei rhodesiense STIB900 infected in NMRI mouse assessed as mean survival days at 5 mg/kg, ip qd administered for 4 days; type: functional; conditions: route intraperitoneal
Outline: (§1)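 Mice infected with T. b. rhodesiense STIB900 (acute model) dosed once daily for 4 consecutive days, ip (diamidines) or oral (prodrugs). Cure means survival to 60 days post infection without parasitemia relapse. Mean survival days post infection are averaged over all mice, with cured mice counted as >60 days.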

[2] = system: Trypanosoma brucei rhodesiense; assay: Trypanocidal activity against bloodstream form of Trypanosoma brucei rhodesiense STIB900 infected in NMRI mouse assessed as decrease in parasitemia at 5 mg/kg, ip qd administered for 4 days measured once per week until 60 days by microscopic analysis; type: functional, organism-based; parameters: dose 5 mg/kg
Outline: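 Mice infected with T. b. rhodesiense STIB900 received one dose daily for 4 consecutive days, 4 mice per group. Diamidines were given intraperitoneally and prodrugs orally. The primary endpoint was cures per group: a mouse counted as cured if it survived 60 days post-infection without parasitemia relapse.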

[3] = system: Trypanosoma brucei rhodesiense; assay: Trypanocidal activity against bloodstream form of Trypanosoma brucei rhodesiense STIB900 infected in NMRI mouse assessed as mean survival days at 25 mg/kg, po qd administered for 4 days; type: functional; outline: as §1
[4] = Selectivity index, ratio of IC50 for rat L6 cells to IC50 for chloroquine/pyrimethamine-resistant Plasmodium falciparum K1 infected in human red blood cells; type: toxicity, cell-based; conditions: read-out: Ratio IC50
Outline: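 Ratio of IC50 in L6 rat myoblast cytotoxicity assay to IC50 against P. falciparum K1; each IC50 is the mean of two independent assays.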

[5] = Selectivity index, ratio of IC50 for rat L6 cells to IC50 for Trypanosoma brucei rhodesiense STIB900; type: toxicity, cell-based; conditions: read-out: Ratio IC50
Outline: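 Ratio of IC50 in L6 rat myoblast cytotoxicity assay to IC50 against T. b. rhodesiense STIB900; each IC50 is the mean of two independent assays.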

L6 = assay: Cytotoxicity against rat L6 cells assessed as cell viability after 70 hrs by Alamar blue assay; type: cell-based; conditions: L6, 70 h
Plasmodium falciparum = assay: Antiplasmodial activity against chloroquine/pyrimethamine-resistant Plasmodium falciparum K1 infected in human red blood cells assessed as [3H]-hypoxanthine incorporation incubated for 48 hrs prior to [3H]-hypoxanthine addition measured after 24 hrs by liquid scintillation counting analysis; type: functional, organism-based
[6] = system: Trypanosoma brucei rhodesiense; assay: Antitrypanosomal activity against Trypanosoma brucei rhodesiense STIB900 assessed as growth inhibition after 70 hrs by Alamar blue assay; type: functional, organism-based; conditions: STIB900, 70 h

| Structure (SMILES) | MSD [1] | Activity [2] | selectivity ratio [4] | selectivity ratio [5] | pIC50 (L6) | pIC50 (Plasmodium falciparum) | pIC50 [6] | other results |
| --- | --- | --- | --- | --- | --- | --- | --- | --- |
| COc1cc(C(=N)N)ccc1-c1cc(-c2ccc(C(=N)N)cc2OC)on1.Cl.Cl | >60 days | Active |  |  |  |  |  |  |
| COc1cc(C(=N)N)ccc1-c1cc(-c2ccc(C(=N)N)cc2)on1.Cl.Cl | >60 days | Active |  |  |  |  |  |  |
| COc1cc(/C(N)=N/O)ccc1-c1cc(-c2ccc(/C(N)=N/O)cc2)on1.Cl.Cl |  |  |  |  |  |  |  | MSD [3]: >42 days |
| Cl.Cl.Cl.N=C(N)c1ccc(-c2cc(-c3ccc(C(=N)N)cc3Cl)on2)cc1 | >31 days | inactive |  |  |  |  |  |  |
| N=C(N)c1cccc(-c2cc(-c3cc(C(=N)N)ccn3)no2)c1 |  |  | 8700 | 265 | 3.89 | 7.82 | 6.31 |  |
| Cl.Cl.N=C(N)c1ccc(-c2cc(-c3ccc(C(=N)N)cc3[N+](=O)[O-])no2)cc1 | >51.25 days |  |  |  |  |  |  |  |
| N=C(N)c1cncc(-c2cc(-c3cccc(C(=N)N)c3)on2)c1 |  |  | > 10000 | > 309 | < 3.74 | 7.74 | 6.23 |  |
| CO/N=C(\N)c1ccc(-c2cc(-c3cc(/C(N)=N/OC)ccc3OC)no2)cc1.Cl.Cl |  |  |  |  |  |  |  | MSD [3]: >37.25 days |
| Cl.Cl.Cl.N=C(N)c1ccc(-c2cc(-c3ccc(C(=N)N)cc3Cl)no2)cc1 | 28 days | inactive |  |  |  |  |  |  |
| Cl.Cl.N=C(N)c1ccc(-c2cc(-c3ccc(C(=N)N)cc3)on2)cc1 | >60 days |  |  |  |  |  |  |  |
| Cl.Cl.Cl.N=C(N)c1cccc(-c2cc(-c3ccc(C(=N)N)cc3Cl)no2)c1 | 24 days | inactive |  |  |  |  |  |  |
| N=C(N)c1ccnc(-c2cc(-c3cc(C(=N)N)ccn3)on2)c1 |  |  | > 550 | > 32 | < 3.74 | 6.49 | 5.24 |  |
| Cl.Cl.Cl.N=C(N)c1cccc(-c2cc(-c3cc(C(=N)N)ccc3Cl)no2)c1 | 22.25 days | inactive |  |  |  |  |  |  |
| CO/N=C(\N)c1ccc(-c2cc(-c3ccc(/C(N)=N/OC)cc3)on2)cc1.Cl.Cl |  |  |  |  |  |  |  | MSD [3]: >42.25 days |
| N=C(N)c1cccc(-c2cc(-c3cc(C(=N)N)ccn3)on2)c1 |  |  | > 7230 | > 986 | < 3.74 | 7.60 | 6.74 |  |
| Cl.Cl.N=C(N)c1ccc(-c2cc(-c3ccc(C(=N)N)cc3[N+](=O)[O-])on2)cc1 | >53.75 days |  |  |  |  |  |  |  |
| COc1ccc(C(=N)N)cc1-c1cc(-c2ccc(C(=N)N)cc2[N+](=O)[O-])no1.Cl.Cl | >60 days | Active |  |  |  |  |  |  |
| N=C(N)c1cncc(-c2cc(-c3cncc(C(=N)N)c3)on2)c1 |  |  | > 1250 | > 29 | < 3.74 | 6.84 | 5.21 |  |
| C[C@@H]1CC[C@H]2[C@@H](C)C(=O)O[C@@H]3O[C@@]4(C)CC[C@@H]1[C@]32OO4 [ARTEMISININ] |  |  |  |  | < 3.74 | 8.40 |  |  |
| N=C(N)c1ccc(-c2cc(-c3cc(C(=N)N)ccn3)no2)nc1 |  |  | > 2430 | > 180 | < 3.74 | 8.13 | 5.78 |  |
| N=C(N)c1ccc(-c2cc(-c3cc(C(=N)N)ccn3)on2)nc1 |  |  | > 1260 | > 53 | < 3.74 | 6.85 | 5.47 |  |
| CO/N=C(\N)c1cccc(-c2cc(-c3ccc(/C(N)=N/OC)cc3OC)no2)c1.Cl.Cl |  |  |  |  |  |  |  | MSD [3]: >50 days |
| N=C(N)c1ccc(-c2cc(-c3ccc(C(=N)N)cn3)on2)nc1 |  |  | > 1350 | > 302 | < 3.74 | 6.87 | 6.22 |  |
| Cl.Cl.Cl.N=C(N)c1cccc(-c2cc(-c3cc(C(=N)N)ccc3Cl)on2)c1 | 25 days | inactive |  |  |  |  |  |  |
| COc1cc(C(=N)N)ccc1-c1cc(-c2cc(C(=N)N)ccc2OC)on1.Cl.Cl | >60 days | Active |  |  |  |  |  |  |
| Nc1nc(N)nc(Nc2ccc([As]3SCC(CO)S3)cc2)n1 (stereo not drawn) |  | Active |  |  |  |  |  |  |
